Screening results (PubChem)
In the library only some 4.2% were active in any assay of this set; here they are far more common.
hERG protect: shields human hERG channel from block by proarrhythmic agents; 310,000 compounds, 0.51% hits; Q12809; CHO-hERG, FluxOR thallium flux, dofetilide IC70 present; activation (rescue from dofetilide block), less the hit threshold, % at 10 µM;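 active means activation above the mean of controls blocked by dofetilide plus 5 SD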;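 further: thallium influx through hERG after potassium depolarization seen as dye fluorescence rise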
Mot1-301 SUMO: SUMOylation pathway inhibition by Mot1-301 growth rescue; growth rescue, % at 18.8 µM; S. cerevisiae Mot1-301 growth rescue, ATP luminescence, 38.5C; percent above DMSO median, 100 means doubled; AID 2716; 320,000 compounds, 1% hits;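 active means every valid replicate shows activation above 250% relative to neutral control wells; inactive means the rest, any valid replicate at or below 250%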;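 further: OY570 slx delta 5 strain wells were the positive control but not used for scaling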
Cl transport mod: modulators of human KCC2 chloride dependent transport | AID 1456 | KCC2 cells, thallium flux FluoZin-2 fluorescence | 190,000 compounds, 2.2% hits | B-score of Tl+ flux slope (higher = more flux/activation; lower = inhibition) at 10 µM;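 active means thallium flux slope and its plate-corrected score both differing from the plate sample mean at a set confidence after two filtering rounds, in either direction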;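 further: slope of fluorescence scaled to starting intensity during 10 to 20 s after thallium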
KCNQ1 pot: human KCNQ1 channel potentiation or activation. P51787. CHO-K1 KCNQ1, thallium flux FluxOR fluorescence; hits give high values. B-score at 10 µM. 310,000 compounds, 0.35% hits;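 active means fluorescence ratio B-score, a plate-corrected score, at least three library SD, with initial intensity B-score within 5 SD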
Target sequence (P51787 whole entry, looked up): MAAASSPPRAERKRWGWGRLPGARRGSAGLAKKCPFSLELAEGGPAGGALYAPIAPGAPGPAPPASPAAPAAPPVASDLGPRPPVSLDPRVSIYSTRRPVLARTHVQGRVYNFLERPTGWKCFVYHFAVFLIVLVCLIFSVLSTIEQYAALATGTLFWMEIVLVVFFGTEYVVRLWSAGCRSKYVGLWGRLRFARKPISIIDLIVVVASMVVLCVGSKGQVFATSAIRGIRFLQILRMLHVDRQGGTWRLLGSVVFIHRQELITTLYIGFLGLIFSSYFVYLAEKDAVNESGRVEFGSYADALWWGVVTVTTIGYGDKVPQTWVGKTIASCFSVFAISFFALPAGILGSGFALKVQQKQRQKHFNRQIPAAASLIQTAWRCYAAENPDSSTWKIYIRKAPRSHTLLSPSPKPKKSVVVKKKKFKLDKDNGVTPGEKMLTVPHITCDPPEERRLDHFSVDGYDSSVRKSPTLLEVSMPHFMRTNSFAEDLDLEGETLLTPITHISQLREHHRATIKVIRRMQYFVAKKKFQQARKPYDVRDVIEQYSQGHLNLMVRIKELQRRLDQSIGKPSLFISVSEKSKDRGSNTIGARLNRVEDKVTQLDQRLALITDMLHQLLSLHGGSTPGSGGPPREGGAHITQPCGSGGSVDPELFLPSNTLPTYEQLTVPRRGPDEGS
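System: CHO-K1 cells stably expressing KCNQ1 / Medium: assay buffer for compound exposure, DMSO matched across wells / Reagent: thallium- and potassium-containing depolarizing buffer / Compound: one concentration, matched DMSO / Incubation: 20 min compound pretreatment at room temperature / Measured by: kinetic FluxOR fluorescence, 10 s baseline plus 110 s post-stimulus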
KCNQ1 inh: human KCNQ1 channel inhibition; CHO-K1 KCNQ1, FluxOR thallium flux fluorescence; hits give high values; B-score at 10 µM; 310,000 compounds, 1.3% hits; AID 2642; P51787;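 active means compounds whose thallium flux B-score, printed positive for inhibition, exceeds three library SD while starting fluorescence stays within three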;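 further: channel opened by potassium depolarization with thallium stimulus after 20 min compound exposure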
AI-2 QS mod: Vibrio harveyi AI-2 quorum sensing modulation; Vibrio harveyi JMH597 AI-2 luminescence/OD600 ratio, 9 h; hits give low values; strain lacks LuxN and CqsS sensors; 0 = neutral-control median; activity change, % at 7.5 µM; 300,000 compounds, 0.4% hits; in the data active means activity change below about -75%, passing the limit was not always enough;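 further: luminescence divided by OD600 gain over 9 h not by final OD600 alone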
An asterisk follows results filed as active; i = inactive; x = no result given.

SMILES	hERG protect	Mot1-301 SUMO	Cl transport mod	KCNQ1 pot	KCNQ1 inh	AI-2 QS mod
Oc1c(Br)cc(Br)cc1C=NCc1ccccc1	-19.4	226.5	-1.19	22*	i	-5.0
O=C(COc1ccc(Br)cc1CNCCc1ccccc1)NCc1ccccc1	-27.6	x	0.0382	i	7*	26.6
CCOc1ccc(N(CC(=O)NN=C2CCCC2)S(C)(=O)=O)cc1	-3.0	21.5	0.515	i	i	2.4
Cc1ccc(N(CC(=O)NC(C)(C)C)C(=O)CNC(=O)c2cccs2)cc1C	-12.6	-3.9	1.55	i	i	18.5
CC(=O)Nc1ccc(S(=O)(=O)N2CCC(C(=O)O)CC2)cc1	0.2	-19.4	0.00837	10*	i	2.2
COc1ccc(C)cc1Nc1n[n+](C)c(-c2ccc(O)cc2O)s1	-9.0	-4.0	x	i	i	13.6
Cc1ccc(Sc2cnn(-c3ccccc3)c(=O)c2Cl)cc1	-7.4	-9.5	1.18	i	10*	14.8
CCN(CC)c1nc(OCCNC(=O)Nc2ccccc2)nc(N(CC)CC)n1	-11.0	-9.1	1.09	i	10*	19.2
CCC(Oc1ccc(C)c(C)c1)C(=O)N1CCCN(C)CC1 (configuration not stated)	-11.8	-10.5	x	i	i	16.1
Cc1cc(NC(=O)CSc2nc(C3CC3)nc3sc(C)c(C)c23)no1	5.9*	13.2	x	9*	i	28.9
CC(C)(C)CC(=O)Nc1nnc(C(F)(F)F)s1	-7.1	91.4	0.159	i	i	2.3
Cc1ccc(C(=O)Nc2nc(C)c(C(=O)Nc3ccc4c(c3)CCC4)s2)cc1	-9.2	205.0	-1.08	i	i	11.7
O=C(Nc1nc(=O)c2ccccc2s1)c1ccc(F)cc1	-3.1	13.5	47.3*	23*	i	24.8
CCOCCCNC(=O)C(c1ccc(Cl)cc1)N1CCC2(CC1)OCCO2 (configuration not stated)	8.6*	-16.7	x	i	i	10.4
CC(C)CC1NC(=O)N(CC(=O)N(C)C2CCCCC2)C1=O (configuration not stated)	x	69.0	x	x	x	x
COc1ccccc1NC(=O)c1ccccc1NS(C)(=O)=O	-7.8	-26.5	-0.186	i	i	14.5
Fc1ccc(C(CCNCc2ccccn2)c2ccc(Cl)cc2)cc1 (configuration not stated)	-18.8	5.9	x	i	i	-13.9
O=C(Cc1ccccc1)Nc1nc(=O)c2ccccc2s1	-2.6	-4.2	4.12*	i	i	26.7
O=C(Nc1ccc(Nc2ccccc2)cc1)c1ccco1	-7.2	21.4	-2.51	i	i	-96.4*
O=C(N/N=C/c1ccc(-c2cccc(C(F)(F)F)c2)o1)c1ccccc1Br	-1.6	51.1	x	i	i	29.2
CC(C)(C)C(=O)NC(=S)Nc1ccccc1F	-10.9	435.8*	x	i	i	13.9
COc1ccc(NC(=O)c2sc3nc(C)cc(C)c3c2N)cc1	4.8*	3.9	x	i	i	7.3
Cc1cccc(COCCN2CCN(S(=O)(=O)c3ccccc3)CCC2=O)c1	-6.4	-1.6	0.0198	i	i	5.6
CCOC(=O)C1(CCOC)CCN(Cc2ccc3nonc3c2)CC1	-10.1	327.1*	-0.643	i	i	5.7
Cn1c(SCC(=O)c2cc3ccccc3o2)nnc1-c1ccccc1	-11.1	-0.6	-7.24*	i	i	7.9
SMILES	hERG protect	Mot1-301 SUMO	Cl transport mod	KCNQ1 pot	KCNQ1 inh	AI-2 QS mod
Cc1ccc(CSCC(=O)Nc2ccccc2C(=O)O)cc1	-4.9	-10.8	x	i	i	6.3
CCCCn1nnc(NC(=O)c2ccc(-c3cccc([N+](=O)[O-])c3)o2)n1	21.6*	9.4	-0.685	i	i	13.5
CC(C)n1c2ccccc2c2cc([N+](=O)[O-])ccc21	0.7	13.5	0.246	i	i	21.8
NC(=O)c1c(NC(=O)c2ccc([N+](=O)[O-])o2)sc2c1CCCC2	-7.5	-4.7	x	i	i	27.1
Cc1scc(-c2n[nH]c(=S)n2Cc2ccccc2)c1C	-8.9	-26.0	5.7	i	i	-9.9
COc1ccc(OC)c(NC(=O)CCC(=O)Nc2nnc(C(C)C)s2)c1	-4.7	-12.3	x	i	i	8.3
O=C(CC1C(=O)N(c2ccccc2)C(=S)N1c1ccccc1)c1ccccc1 (configuration not stated)	-4.0	3.1	2.03	i	i	8.7
O=C(Nc1ccc(Cl)cc1)N1CCC(c2nc(-c3cccs3)no2)CC1	-11.6	54.4	x	i	6*	7.0
COc1ccc(OCC(=O)Nc2ccc3nc(C)sc3c2)cc1	-10.2	-3.4	-0.4	i	i	31.0
Cc1cc(OCC(=O)Nc2ccncc2)ccc1Cl	-12.9	4.4	x	i	i	-41.9
CCOC(=O)c1sc(=S)n(Cc2ccccc2)c1N	-4.7	-17.7	0.068	i	i	-85.7*
CCCOc1ccc(N2C(=O)CC(SCC(N)C(=O)OCC)C2=O)cc1 (configuration not stated)	-12.8	0.3	x	i	i	24.5
C=CC[C@@H]1C=C[C@H](O/N=C/c2ccc(C(=O)N3[C@H](c4ccc(C)cc4)[C@@H](C)CC[C@H]3C(=O)OC)cc2)[C@@H](CO)O1	-9.4	-29.2	0.276	i	i	10.1
O=C(O)c1ccc(-c2nc(-c3ccccc3)c(-c3ccccc3)[nH]2)cc1	-10.4	-8.1	-1.45	i	i	16.5
COc1cc(OC)cc(C(=O)Nc2nc(-c3ccccc3)c(-c3ccccc3)o2)c1	-4.8	-0.1	9.96*	i	i	41.1
Cc1ccc(O)c(C(=O)CC(=O)c2ccc(Cl)cc2)c1	5.7*	100.5	x	i	i	46.5
O=C(c1ccc2ccccc2c1)N1CCN(c2ccc(C(F)(F)F)cn2)CC1	-8.5	315.8*	-0.0331	i	i	29.6
CCC(CC)c1nnc(NC(=O)C2=NNC(=O)CC2)s1	-9.8	-21.5	-0.554	i	i	26.6
